Assay results taken from ChEMBL document CHEMBL1145095, “New bivalent PKC ligands linked by a carbon spacer: enhancement in binding affinity” (J Med Chem, 2003).
pKd, pKi: −log10 of the molar value.

Tests used:
[1] = target: T1, Protein kinase C delta type (Mus musculus, UniProt P28867); experiment: Tested for ability to displace […] phorbol 12,13- dibutyrate binding from recombinant murine Protein kinase C delta in presence of [Ca2+]
[2] = target: T1, Protein kinase C delta type; experiment: Tested for ability to displace […] phorbol 12,13- dibutyrate binding from recombinant C1b domain of murine Protein kinase C delta in presence of [Ca2+]
[3] = target: T2, Protein kinase C delta type (Homo sapiens, UniProt Q05655); experiment: Inhibition of human Protein kinase C delta
T2 sequence (Q05655 whole entry): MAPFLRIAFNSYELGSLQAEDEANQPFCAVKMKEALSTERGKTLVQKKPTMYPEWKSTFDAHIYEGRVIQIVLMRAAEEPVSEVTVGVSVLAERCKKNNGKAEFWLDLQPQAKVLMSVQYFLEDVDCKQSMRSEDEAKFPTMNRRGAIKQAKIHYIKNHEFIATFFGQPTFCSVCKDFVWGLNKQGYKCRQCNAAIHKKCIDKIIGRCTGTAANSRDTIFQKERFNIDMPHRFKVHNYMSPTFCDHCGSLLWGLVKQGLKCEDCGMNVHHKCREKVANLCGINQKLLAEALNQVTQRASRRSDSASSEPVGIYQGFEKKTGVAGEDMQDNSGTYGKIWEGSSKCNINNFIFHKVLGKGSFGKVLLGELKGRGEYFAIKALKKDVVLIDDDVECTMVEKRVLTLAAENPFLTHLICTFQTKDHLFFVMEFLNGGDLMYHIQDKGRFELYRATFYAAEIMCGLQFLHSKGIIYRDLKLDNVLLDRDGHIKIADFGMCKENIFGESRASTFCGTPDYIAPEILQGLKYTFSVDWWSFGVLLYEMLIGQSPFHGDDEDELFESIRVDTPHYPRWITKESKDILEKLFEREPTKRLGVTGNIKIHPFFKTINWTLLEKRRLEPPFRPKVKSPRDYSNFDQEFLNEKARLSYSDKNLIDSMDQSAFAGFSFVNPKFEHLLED
Outline: (§1)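 Ligand interaction with each PKC isozyme (α, δ, β1, γ or ε) was measured as competition by the nonradioactive ligand against [³H]PDBU binding to that isozyme, using an earlier published method. Affinities are expressed as Ki.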

[4] = target: T2, Protein kinase C delta type; experiment: Binding affinity for human Protein kinase C delta; outline: as §1
[5] = target: T3, Protein kinase C beta type (Homo sapiens, UniProt P05771); experiment: Inhibition of human PKC beta-1; outline: as §1
T3 sequence (P05771 whole entry): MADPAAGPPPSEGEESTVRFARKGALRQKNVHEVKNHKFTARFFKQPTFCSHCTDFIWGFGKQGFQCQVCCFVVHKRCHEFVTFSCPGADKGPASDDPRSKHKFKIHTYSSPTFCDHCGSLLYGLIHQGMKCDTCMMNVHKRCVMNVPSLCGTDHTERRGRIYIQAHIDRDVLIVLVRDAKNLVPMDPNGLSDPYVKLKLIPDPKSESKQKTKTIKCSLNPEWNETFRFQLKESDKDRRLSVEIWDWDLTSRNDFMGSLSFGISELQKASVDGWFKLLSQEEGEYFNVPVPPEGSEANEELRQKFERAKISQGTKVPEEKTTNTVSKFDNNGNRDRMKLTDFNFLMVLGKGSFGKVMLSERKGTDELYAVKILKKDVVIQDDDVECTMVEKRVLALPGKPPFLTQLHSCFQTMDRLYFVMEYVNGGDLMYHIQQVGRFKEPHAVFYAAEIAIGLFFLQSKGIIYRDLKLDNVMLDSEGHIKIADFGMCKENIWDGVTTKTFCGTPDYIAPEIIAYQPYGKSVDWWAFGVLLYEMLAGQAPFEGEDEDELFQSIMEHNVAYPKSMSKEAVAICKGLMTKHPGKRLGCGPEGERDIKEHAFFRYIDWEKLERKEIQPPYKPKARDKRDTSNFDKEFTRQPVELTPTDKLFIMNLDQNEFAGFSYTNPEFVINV

[6] = target: T4, Protein kinase C gamma type (Homo sapiens, UniProt P05129); experiment: Binding affinity for human Protein kinase C gamma with [Ca2+]; outline: as §1
[7] = target: T4, Protein kinase C gamma type; experiment: Inhibition of human Protein kinase C gamma with [Ca2+]; outline: as §1
[8] = target: T3, Protein kinase C beta type; experiment: Binding affinity for human PKC beta-1; outline: as §1
[9] = target: T5, Protein kinase C epsilon type (Homo sapiens, UniProt Q02156); experiment: Inhibition of human Protein kinase C epsilon; outline: as §1
T5 sequence (Q02156 whole entry): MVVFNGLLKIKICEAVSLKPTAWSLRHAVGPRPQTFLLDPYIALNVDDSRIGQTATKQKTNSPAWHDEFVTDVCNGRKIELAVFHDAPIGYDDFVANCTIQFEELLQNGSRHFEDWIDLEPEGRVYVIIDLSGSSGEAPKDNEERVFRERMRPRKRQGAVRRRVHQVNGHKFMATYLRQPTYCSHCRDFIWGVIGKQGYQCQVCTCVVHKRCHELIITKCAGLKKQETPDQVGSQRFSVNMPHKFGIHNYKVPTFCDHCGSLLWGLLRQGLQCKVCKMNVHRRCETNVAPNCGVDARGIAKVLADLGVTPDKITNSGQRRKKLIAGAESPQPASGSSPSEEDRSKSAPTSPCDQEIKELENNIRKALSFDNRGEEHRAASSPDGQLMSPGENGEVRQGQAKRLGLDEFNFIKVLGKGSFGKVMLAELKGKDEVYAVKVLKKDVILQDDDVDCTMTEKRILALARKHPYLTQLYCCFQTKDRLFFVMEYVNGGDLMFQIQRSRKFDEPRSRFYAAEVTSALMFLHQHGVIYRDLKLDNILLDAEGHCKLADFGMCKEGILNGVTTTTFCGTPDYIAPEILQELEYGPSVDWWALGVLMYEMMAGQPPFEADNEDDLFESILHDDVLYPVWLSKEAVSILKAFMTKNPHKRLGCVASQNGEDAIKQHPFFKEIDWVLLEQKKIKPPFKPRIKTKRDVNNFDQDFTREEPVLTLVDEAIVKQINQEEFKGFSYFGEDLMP

[10] = target: T5, Protein kinase C epsilon type; experiment: Binding affinity for human Protein kinase C epsilon; outline: as §1

T1 sequence (P28867 whole entry, the tested form may be a part): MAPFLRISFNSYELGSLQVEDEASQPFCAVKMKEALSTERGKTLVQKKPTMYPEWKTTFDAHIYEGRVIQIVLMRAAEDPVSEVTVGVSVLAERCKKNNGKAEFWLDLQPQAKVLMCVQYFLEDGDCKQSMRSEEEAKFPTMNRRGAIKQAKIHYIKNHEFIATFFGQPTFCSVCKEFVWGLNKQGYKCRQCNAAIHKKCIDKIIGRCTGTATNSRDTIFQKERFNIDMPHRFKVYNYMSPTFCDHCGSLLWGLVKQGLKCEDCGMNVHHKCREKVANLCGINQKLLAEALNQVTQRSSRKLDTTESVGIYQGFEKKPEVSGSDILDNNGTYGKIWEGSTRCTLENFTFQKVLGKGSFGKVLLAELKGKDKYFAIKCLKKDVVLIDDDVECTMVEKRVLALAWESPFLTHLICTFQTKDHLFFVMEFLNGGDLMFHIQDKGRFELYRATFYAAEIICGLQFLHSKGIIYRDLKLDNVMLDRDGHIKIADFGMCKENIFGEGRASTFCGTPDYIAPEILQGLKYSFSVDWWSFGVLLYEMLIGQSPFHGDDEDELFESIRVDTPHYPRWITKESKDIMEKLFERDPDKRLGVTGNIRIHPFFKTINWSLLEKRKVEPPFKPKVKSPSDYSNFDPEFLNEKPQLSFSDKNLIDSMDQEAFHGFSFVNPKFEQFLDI

Row | SMILES | pKi [1] | pKi [2] | other results
1 | CC(C)[C@H]1C(=O)N[C@H](CO)Cc2cc(NC(=O)CCCCCCCCC(=O)Nc3ccc4c(c3)N(C)[C@@H](C(C)C)C(=O)N[C@H](CO)C4)ccc2N1C | 8.24 | 8.90 | –
2 | CC(C)[C@H]1C(=O)N[C@H](CO)Cc2cc(NC(=O)CCCCCCC(=O)Nc3ccc4c(c3)N(C)[C@@H](C(C)C)C(=O)N[C@H](CO)C4)ccc2N1C | 6.77 | 7.51 | –
3 | CC(C)[C@H]1C(=O)N[C@H](CO)C1c1ccc(OC(=O)CCCCCCCCCCC(=O)Oc2ccc([C@H]3[C@@H](C(C)C)C(=O)N[C@@H]3CO)c3ccccc23)c2ccccc12 (stereo not given in full) | 7.35 | – | –
4 | CC(C)[C@H]1C(=O)N[C@H](CO)Cc2cc(NC(=O)CCCCCCCCCCCCCCCCCCCCC(=O)Nc3ccc4c(c3)N(C)[C@@H](C(C)C)C(=O)N[C@H](CO)C4)ccc2N1C | 9.42 | 9.96 | –
5 | CC(C)[C@H]1C(=O)N[C@H](CO)Cc2cc(NC(=O)CCCCCCCCCCCCC(=O)Nc3ccc4c(c3)N(C)[C@@H](C(C)C)C(=O)N[C@H](CO)C4)ccc2N1C | 9.11 | 9.48 | pKi [3]: 8.67; pKd [4]: 9.00; pKi [5]: 8.85; pKd [6]: 9.80; pKi [7]: 8.82; pKd [8]: 9.72; pKi [9]: 9.26; pKd [10]: 9.43
6 | CC(C)[C@H]1C(=O)N[C@H](CO)Cc2cc(NC(=O)CCCCCCCCCCC(=O)Nc3ccc4c(c3)N(C)[C@@H](C(C)C)C(=O)N[C@H](CO)C4)ccc2N1C | 8.88 | 9.32 | –
7 | CC(C)[C@H]1C(=O)N[C@H](CO)Cc2cc(NC(=O)CCCCCCCCCCCCCCC(=O)Nc3ccc4c(c3)N(C)[C@@H](C(C)C)C(=O)N[C@H](CO)C4)ccc2N1C | 9.44 | 9.85 | –
8 | CC(C)[C@H]1C(=O)N[C@H](CO)Cc2cc(NC(=O)CCCCCCCCC(=O)Nc3ccc(O)c4ccccc34)ccc2N1C | 7.67 | 8.36 | –
9 | CC(C)[C@H]1C(=O)N[C@H](CO)Cc2cc(NC(=O)CCCCC(=O)Nc3ccc4c(c3)N(C)[C@@H](C(C)C)C(=O)N[C@H](CO)C4)ccc2N1C | 7.17 | 7.77 | –
